MDM2 E3 inh – Mdm2 E3 ligase (human) inhibition. cell-based MDM2 ubiquitination luciferase reporter, 2 h; 0 = plate control, 100 = twice control, blank-subtracted. signal enhancement, % at 5 µM. 210,000 compounds, 0.11% hits. AID 1230;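 active = signal enhancement of 30% or more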;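 note: luminescence tracks abundance of the self-degrading MDM2-luciferase fusion protein; higher signal means inhibition of MDM2 E3 ligase activity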
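Material: Stable MDM2–luciferase fusion reporter cells | Amount: 2000 cells seeded into each well | Dosing: One concentration, 5 µM, with 0.2% DMSO | Incubation: 4 h cell settling then 2 h compound exposure, 37 °C | Measured by: Luciferase luminescence | Read-out basis: % enhancement relative to plate controls after blank subtraction | Benchmarks: Control and blank well means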
ROMK mod – modulates human ROMK potassium channel activity; P48048; Tet-inducible ROMK, thallium flux fluorescence; actives lie on both sides; B-score at 10 µM; 130,000 compounds, 2% hits;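 active = signal ratio slope over the read window, or its plate-corrected B-score, at least 3 SD from the plate mean, either direction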;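 note: B-score of the F/F0 ratio slope over 7 to 12 s after thallium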
PKD1 inh – inhibitors of human PKD1 kinase; 200,000 compounds, 0.056% hits; Q15139; PKD1 kinase fluorescence polarization assay; inhibition, % (no concentration beside the values); in the data active = inhibition above about 50%
Redox H2O2 prof – compounds producing H2O2 with reducing agent – biochemical, NIH compound library profiling, artefact control for MLSCN library redox annotation, primary screen. DTT-dependent redox cycling H2O2, phenol red/HRP absorbance; 100% = 100 µM peroxide control, 0% = buffer. activation, % at 10 µM. AID 878. 200,000 compounds, 0.03% hits;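 active = activation of at least 50% relative to the plate's high and low controls in the primary single-dose screen; inactive = activation below 50%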;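 note: compound incubated with DTT at 0.8 mM final as the reducing agent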
p97 inhibitor – blocks human p97 ATPase activity; 220,000 compounds, 0.42% hits; P55072; recombinant p97 ATPase, Kinase-Glo ATP luminescence, 3 h; inhibition, % at 8 µM; AID 1481; in the data active = inhibition above about 15%;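 note: 0% = DMSO vehicle and 100% = wells lacking enzyme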
KCC2 mod – modulators of human KCC2 chloride dependent transport; B-score of Tl+ flux slope (higher = more flux/activation; lower = inhibition) at 10 µM; Q9H2X9; 190,000 compounds, 2.2% hits; KCC2 cells, thallium flux FluoZin-2 fluorescence;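 active = thallium flux slope and its plate-corrected score both differing from the plate sample mean at a set confidence after two filtering rounds, in either direction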;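 note: slope of fluorescence scaled to starting intensity during 10 to 20 s after thallium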
Target sequence (Q9H2X9 whole entry, looked up): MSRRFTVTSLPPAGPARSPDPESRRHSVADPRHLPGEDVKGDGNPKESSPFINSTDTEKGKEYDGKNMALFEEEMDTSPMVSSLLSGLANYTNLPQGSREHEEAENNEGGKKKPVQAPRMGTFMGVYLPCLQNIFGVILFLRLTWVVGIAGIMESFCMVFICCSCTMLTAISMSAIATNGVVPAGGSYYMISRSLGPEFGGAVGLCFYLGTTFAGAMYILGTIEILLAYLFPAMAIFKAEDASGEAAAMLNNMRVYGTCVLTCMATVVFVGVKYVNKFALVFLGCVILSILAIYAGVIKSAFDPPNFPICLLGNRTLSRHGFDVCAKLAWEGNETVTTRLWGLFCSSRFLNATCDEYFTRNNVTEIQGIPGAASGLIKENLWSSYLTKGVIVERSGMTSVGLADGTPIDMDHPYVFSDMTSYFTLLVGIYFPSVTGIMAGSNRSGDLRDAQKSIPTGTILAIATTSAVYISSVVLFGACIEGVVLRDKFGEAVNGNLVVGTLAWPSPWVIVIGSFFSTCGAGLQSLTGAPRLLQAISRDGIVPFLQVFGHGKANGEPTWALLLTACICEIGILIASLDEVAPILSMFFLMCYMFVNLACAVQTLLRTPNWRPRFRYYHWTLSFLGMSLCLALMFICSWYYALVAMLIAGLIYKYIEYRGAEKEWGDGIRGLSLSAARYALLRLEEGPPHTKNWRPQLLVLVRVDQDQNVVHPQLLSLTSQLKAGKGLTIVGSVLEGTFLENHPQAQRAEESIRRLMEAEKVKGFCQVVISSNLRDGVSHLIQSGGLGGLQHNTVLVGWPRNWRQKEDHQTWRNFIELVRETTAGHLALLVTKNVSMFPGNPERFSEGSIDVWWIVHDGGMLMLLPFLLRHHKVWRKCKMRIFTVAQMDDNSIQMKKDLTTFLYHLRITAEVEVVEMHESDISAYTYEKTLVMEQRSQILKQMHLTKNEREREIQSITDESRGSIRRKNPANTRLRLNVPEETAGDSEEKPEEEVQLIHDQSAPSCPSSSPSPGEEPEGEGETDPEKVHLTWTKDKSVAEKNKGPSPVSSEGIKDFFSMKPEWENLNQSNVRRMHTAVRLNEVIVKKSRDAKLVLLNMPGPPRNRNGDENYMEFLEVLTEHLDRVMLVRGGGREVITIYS
KCC2 secondary – KCC2 (human) modulation, secondary assay. shares compounds with KCC2 mod. HEK293-KCC2, thallium flux, FluoZin2 fluorescence; stronger effect = higher value. normalised thallium flux (F/F0 slope) at 10 µM. 3,700 compounds, 15% hits. AID 1713;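 active = thallium flux slope above the same plate's solvent-only control mean plus 3 SD; inconclusive = the two replicate wells disagree; inactive = no significant difference from solvent-only control wells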
KCC2 bumet counter – thallium flux despite bumetanide block in KCC2 cells, secondary assay 3; shares compounds with KCC2 mod; AID 1714; normalized thallium flux at 10 µM; 3,700 compounds, 49% hits; HEK293-KCC2 + bumetanide/ouabain, thallium flux FluoZin2; stronger effect = higher value;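 active = thallium entry rate above the same plate's blocked-transporter control wells by more than 3 SD; inconclusive = the two repeat wells disagree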;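 note: raw slope of fluorescence over initial fluorescence between 10 and 20 s after thallium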
KCC2 secondary2 – confirmation of human KCC2 transport modulators; shares compounds with KCC2 mod; HEK293-KCC2, thallium flux FluoZin2 fluorescence; actives lie on both sides; F/F0 rise rate, 10–20 s post-thallium; normalized thallium flux at 10 µM; 3,700 compounds, 23% hits; AID 1715;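 active = thallium flux slope more than 3 SD above or below the plate's solvent-only control mean, mostly below; inconclusive = the two repeat wells disagreed; inactive = no significant shift from solvent-only controls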;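 note: raw slope with 0.1% DMSO as baseline and bumetanide as block control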
HEK counter1 – acts in parental HEK cells, KCC2 counter-screen; 3,700 compounds, 46% hits; AID 1716; shares compounds with KCC2 mod; HEK293 parental cells, thallium flux FluoZin2, ouabain; baseline-ratio fluorescence slope, 10–20 s after thallium; thallium flux rate (normalised fluorescence) at 10 µM;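 active = thallium flux rate significantly above the same plate's solvent-only control wells, beyond their mean plus 3 SD; inconclusive = the two replicate wells gave conflicting results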
KCC2 ouabain – KCC2 (human) modulation, ouabain retest | raw Tl+ flux slope (below DMSO = inhibition, above = activation) at 10 µM | HEK293-KCC2, thallium flux FluoZin2 fluorescence; bidirectional: low = inhibitor, high = activator | 3,700 compounds, 48% hits | shares compounds with KCC2 mod;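 active = thallium flux slope beyond 3 SD from same-plate DMSO control mean in most replicates, usually higher, sometimes lower; inconclusive = repeat tests gave conflicting results; inactive = no significant difference from controls in most replicates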;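 note: slope of initial-normalized fluorescence between seconds 10 and 20 after thallium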
HEK293 Tl flux2 – counter-screen for KCC2 modulators: effect in parental HEK293 cells. shares compounds with KCC2 mod. thallium flux FluoZin-2 fluorescence slope. thallium flux slope at 10 µM. 3,700 compounds, 33% hits;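 active = thallium flux slope above the same plate's solvent-control mean plus 3 SD in both duplicate wells; inconclusive = duplicate wells that disagreed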;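 note: run without ouabain in cells lacking the KCC2 cotransporter; slope of fluorescence scaled to its starting value between 10 and 20 s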
An asterisk follows results filed as active; ? = inconclusive; nt = no result shown. The list is not random: actives were taken first. Their share in the collection is about 3.4%.

SMILES	MDM2 E3 inh	ROMK mod	PKD1 inh	Redox H2O2 prof	p97 inhibitor	KCC2 mod	KCC2 secondary	KCC2 bumet counter	KCC2 secondary2	HEK counter1	KCC2 ouabain	HEK293 Tl flux2
CC(=O)c1cccc(NC(=S)NNC(=O)c2ccc(C)c([N+](=O)[O-])c2)c1	-3	0.55	-3	1	1	-0.59	nt	nt	nt	nt	nt	nt
CCc1nnc(NC(=O)CSc2nnc(Cc3ccccc3)o2)s1	0	-0.15	8	0	4	nt	0.0072	0.007	0.027	0.0063	?	0.0098
CCOC(=O)CC1Sc2ccccc2NC1=S (centres undefined)	-17	nt	nt	nt	-4	6.9*	0.011	0.024*	0.036	?	0.031*	?
CN1CCN(C(=S)NC(=O)c2ccc(Br)cc2)CC1	-4	nt	nt	nt	-1	12*	?	0.016*	0.032	0.012*	0.026*	0.012
CCN(CC)CCCNC(=O)c1cn(CCOC)c(=O)c2c1c1ccccc1n2C	-13	nt	-13	1	2	nt	0.0094	?	0.034	0.0075	0.021	0.011
O=C(Nc1nnc(-c2ccco2)o1)c1ccc(Cl)cc1	1	-0.26	-2	0	1	29*	0.032*	0.069*	?	0.031*	0.06*	0.017*
CC(C)c1cc(C(F)(F)F)n2nc(C(=O)O)cc2n1	-2	0.11	-1	0	-6	nt	nt	nt	nt	nt	nt	nt
Cc1ccc(NC(=S)NNC(=S)Nc2cccc(C(F)(F)F)c2)cc1	-10	0.27	nt	nt	5	nt	nt	nt	nt	nt	nt	nt
CCOC(=O)C(=CNc1cc(C)nn1-c1ccc(Cl)cc1)C(=O)OCC	-9	0.31	1	0	-1	nt	nt	nt	nt	nt	nt	nt
Cc1ccc(C(=O)N2CCCC2)cc1Br	-2	0.5	0	0	-4	-3.1*	0.0096	?	0.034	0.0077	0.021	0.011
Cc1ccc(Nc2nc(-c3ccc(C)cc3)c(CC(=O)O)s2)cc1	1	0.41	4	-3	-2	-3.2*	0.0084	0.0091*	0.029	0.0073	0.018	0.01
O=C(NCc1cccnc1)c1ccc(COc2cccc3ccccc23)o1	0	nt	5	2	7	-2.4	nt	nt	nt	nt	nt	nt
COc1ccc(/C=c2/sc3n(c2=O)C(c2ccccc2OC)C2=C(N=3)c3ccccc3CC2)cc1O (centres undefined)	-6	0.28	-5	3	4	0.91	nt	nt	nt	nt	nt	nt
O=C(Nc1cccc(Cl)c1)c1cccc(Oc2ccc([N+](=O)[O-])cc2Cl)c1	0	nt	-3	1	2	0.18	nt	nt	nt	nt	nt	nt
CC1(OC(=O)CCc2ccccc2)C(=O)C=C2C=C(c3ccc(C#N)cc3)N(CCc3c[nH]c4ccccc34)C=C2C1=O (centres undefined)	11	nt	nt	nt	nt	0.16	nt	nt	nt	nt	nt	nt
C=CCn1c(SCC(N)=O)nc2scc(-c3ccc(C)o3)c2c1=O	-22	-0.43	-4	-3	-2	37*	0.0073	0.028*	0.047*	0.037*	0.042*	0.035*
CC(C)(C)c1nc(C(C)(C)C)c(Br)c(=O)[nH]1	7	0.25	1	0	1	-0.82	nt	nt	nt	nt	nt	nt
